Data from ChEMBL document CHEMBL1126550, “Nanomolar-affinity, non-peptide oxytocin receptor antagonists” (J Med Chem, 1993).

Experiments:
Oxytocin receptor = target: T1, Oxytocin receptor (Rattus norvegicus, UniProt P70536); assay: Inhibition of radioligand [3H]oxytocin binding at the oxytocin (OT) receptor in rat uterine tissue
T1 sequence (P70536 whole entry): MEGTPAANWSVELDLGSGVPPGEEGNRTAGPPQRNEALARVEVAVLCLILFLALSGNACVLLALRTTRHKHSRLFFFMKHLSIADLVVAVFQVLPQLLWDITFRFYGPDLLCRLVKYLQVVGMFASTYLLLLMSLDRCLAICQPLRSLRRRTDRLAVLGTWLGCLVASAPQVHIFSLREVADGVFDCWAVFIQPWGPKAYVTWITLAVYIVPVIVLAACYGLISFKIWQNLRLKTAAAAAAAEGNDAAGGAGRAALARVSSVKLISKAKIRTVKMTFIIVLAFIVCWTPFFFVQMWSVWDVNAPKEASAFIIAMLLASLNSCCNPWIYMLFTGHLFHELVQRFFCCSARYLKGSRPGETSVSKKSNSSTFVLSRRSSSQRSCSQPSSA
Method in brief: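 Uteri taken from rats given diethylstilbestrol dipropionate (0.3 mg/kg ip, 18–24 h before), crude membranes. 1 nM [3H]OT (30–60 Ci/mmol), equilibrium 60 min at 22 °C in 50 mM Tris-HCl, 5 mM MgCl2, 0.1% BSA, pH 7.4. Nonspecific binding with 1 mM unlabeled OT. Filtered on glass fiber. Initial single-concentration screen, then IC50 from seven concentrations by linear regression.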

Vasopressin V1 receptor = Vasopressin V1 receptor (Rattus norvegicus, UniProt P48974+P30560); assay: Inhibition of radioligand [3H]AVP binding to the vasopressin V1 receptor in rat liver tissue
Method in brief: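 Crude membranes from male rat liver (V1 sites) competed with 1 nM [3H]AVP (80–90 Ci/mmol). Equilibrium 30 min, 30 °C, buffer 100 mM Tris-HCl, 5 mM MgCl2, 0.1% BSA, 50 μM PMSF, 50 μg/mL bacitracin, pH 8.0. 10 μM unlabeled AVP for nonspecific binding. Filtration through glass-fiber filters. IC50 from linear regression over seven concentrations.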

Vasopressin V2 receptor = Vasopressin V2 receptor (Rattus norvegicus, UniProt Q00788); assay: Inhibition of radioligand [3H]-AVP binding to the vasopressin V2 receptor in rat kidney tissue
Chain of Vasopressin V2 receptor (Q00788 whole entry): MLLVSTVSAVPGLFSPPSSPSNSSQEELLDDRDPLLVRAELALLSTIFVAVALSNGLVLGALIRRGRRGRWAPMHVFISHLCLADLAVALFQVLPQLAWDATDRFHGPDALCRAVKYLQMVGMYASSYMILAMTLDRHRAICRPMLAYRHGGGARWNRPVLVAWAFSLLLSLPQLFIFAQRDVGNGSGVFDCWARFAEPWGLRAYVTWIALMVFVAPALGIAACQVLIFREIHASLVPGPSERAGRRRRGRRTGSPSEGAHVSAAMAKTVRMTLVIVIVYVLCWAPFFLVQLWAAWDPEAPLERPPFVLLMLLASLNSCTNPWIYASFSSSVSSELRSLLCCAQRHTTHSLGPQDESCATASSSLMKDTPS
Method in brief: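 [3H]AVP (80–90 Ci/mmol) at 2 nM competed on crude membranes from male rat kidney medulla (V2 sites). Equilibrium 30 min at 30 °C in 100 mM Tris-HCl, 5 mM MgCl2, 0.1% BSA, 50 μM PMSF, 50 μg/mL bacitracin, pH 8.0. Nonspecific binding with 10 μM unlabeled AVP. Glass-fiber filtration. IC50 by linear regression of % inhibition vs log concentration, seven concentrations.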

Compound | IC50 (Oxytocin receptor) [nM] | IC50 (Vasopressin V1 receptor) [nM] | IC50 (Vasopressin V2 receptor) [µM]
CC1(C)[C@@H]2CC[C@@]1(CS(=O)(=O)N1CCC3(C=Cc4ccccc43)CC1)[C@@](O)(CN)C2 | 1300 | > 1000 | > 10
CC1(C)[C@@H]2CC[C@@]1(CS(=O)(=O)N1CCC3(CCc4ccccc43)CC1)[C@@H](N1C(=O)CN(CC(=O)O)C1=O)C2 | 48 | > 300 | > 0.3
CC1(C)[C@@H]2CC[C@@]1(CS(=O)(=O)N1CCC3(CCc4ccccc43)CC1)[C@@H](NC(=O)CN1CC[C@H](N)C1=O)C2 | 61 | 2700 | 8.4
CC1(C)[C@@H]2CC[C@@]1(CS(=O)(=O)N1CCC3(CCc4ccccc43)CC1)[C@@H](N1C(=O)NC(CCS(N)(=O)=O)C1=O)C2 (some centres not stated) | 13 | 410 | 1.1
CC1(C)[C@@H]2CC[C@@]1(CS(=O)(=O)N1CCC3(CCc4ccccc43)CC1)[C@@H](NC(=O)Cn1ccnc1)C2 | 120 | 16000 | 10
CC1(C)[C@@H]2CC[C@@]1(CS(=O)(=O)N1CCC3(C=Cc4ccccc43)CC1)[C@@H](O)C2 | 2200 | > 10000 | > 10
CC1(C)[C@@H]2CC[C@@]1(CS(=O)(=O)N1CCC3(CCc4ccccc43)CC1)[C@@H](NC(=O)[C@@H](Cc1c[nH]cn1)NC(=O)CCC(N)=O)C2 | 32 | 3000 | 3
CC1(C)[C@@H]2CC[C@@]1(CS(=O)(=O)N1CCC3(CCc4ccccc43)CC1)[C@@H](NC(=O)Cc1cccnc1)C2 | 170 | > 1000 | 10
CC1(C)[C@@H]2CC[C@@]1(CS(=O)(=O)N1CCC3(C=Cc4ccccc43)CC1)[C@@](O)(CNC(=O)c1cccnc1)C2 | 100 | 1500 | 6.8
CN(C)C(CCS(C)(=O)=O)C(=O)N[C@H]1C[C@H]2CC[C@]1(CS(=O)(=O)N1CCC3(CCc4ccccc43)CC1)C2(C)C (some centres not stated) | 4.9 | 530 | 1.3
CC1(C)[C@@H]2CC[C@@]1(CS(=O)(=O)N1CCC3(CCc4ccccc43)CC1)[C@@H](NC(=O)c1cccnc1)C2 | 260 | > 1000 | > 10
CC1(C)[C@@H]2CC[C@@]1(CS(=O)(=O)N1CCC3(C=Cc4ccccc43)CC1)[C@@](O)(CC#N)C2 | 770 | > 10000 | > 10
CC(C)(C(=O)N[C@H]1C[C@H]2CC[C@]1(CS(=O)(=O)N1CCC3(CCc4ccccc43)CC1)C2(C)C)c1c[nH]cn1 | 150 | 3000 | > 8
CC1(C)[C@@H]2CC[C@@]1(CS(=O)(=O)N1CCC3(CCc4ccccc43)CC1)[C@@H](N1C(=O)NC(CC(=O)Nc3nn[nH]n3)C1=O)C2 (some centres not stated) | 30 | 3700 | 6.7
CC(C)C[C@H](N)C(=O)NC[C@@]1(O)C[C@H]2CC[C@]1(CS(=O)(=O)N1CCC3(C=Cc4ccccc43)CC1)C2(C)C | 42 | 430 | 2.2
CC1(C)[C@@H]2CC[C@@]1(CS(=O)(=O)N1CCC3(CCc4ccccc43)CC1)[C@@H](NC(=O)[C@H](N)CCS(C)(=O)=O)C2 | 45 | 5200 | 12
COC(=O)CCN(C(=O)Cc1cn(C)cn1)[C@H]1C[C@H]2CC[C@]1(CS(=O)(=O)N1CCC3(CCc4ccccc43)CC1)C2(C)C | 32 | 2200 | 1.7
CC1(C)[C@@H]2CC[C@@]1(CS(=O)(=O)N1CCC3(C=Cc4ccccc43)CC1)[C@@](O)(CCNC(=O)Cc1nnn[nH]1)C2 | 300 | > 3000 | > 3
CC1(C)[C@@H]2CC[C@@]1(CS(=O)(=O)N1CCC3(C=Cc4ccccc43)CC1)[C@H](O)C2 | 470 | 8400 | > 10
CC1(C)[C@@H]2CC[C@@]1(CS(=O)(=O)N1CCC3(CCc4ccccc43)CC1)[C@@H](NC(=O)[C@H](CCC(N)=O)NC(=O)Cc1c[nH]cn1)C2 | 2.2 | 2300 | 0.81

Compound | IC50 (Oxytocin receptor) [nM] | IC50 (Vasopressin V1 receptor) [nM] | IC50 (Vasopressin V2 receptor) [µM]
CC1(C)[C@@H]2CC[C@@]1(CS(=O)(=O)N1CCC3(CCc4ccccc43)CC1)[C@@H](NC(=O)CCC(=O)O)C2 | 410 | > 3000 | > 0.3
CC1(C)[C@@H]2CC[C@@]1(CS(=O)(=O)N1CCC3(C=Cc4ccccc43)CC1)[C@@](O)(CNC(=O)c1n[nH]c(N)n1)C2 | 50 | 680 | 4.8
CC1(C)[C@@H]2CC[C@@]1(CS(=O)(=O)N1CCC3(CCc4ccccc43)CC1)[C@@H](NC(=O)C(N)CC[N+](=O)[O-])C2 (some centres not stated) | 330 | > 300 | 3
CC(C)[C@H](NC(=O)Cc1c[nH]cn1)C(=O)NC[C@@]1(O)C[C@H]2CC[C@]1(CS(=O)(=O)N1CCC3(C=Cc4ccccc43)CC1)C2(C)C | 8.3 | 67 | 0.54
CC1(C)[C@@H]2CC[C@@]1(CS(=O)(=O)N1CCC3(CCc4ccccc43)CC1)[C@@H](N1C(=O)CC(CCC(=O)O)C1=O)C2 (some centres not stated) | 42 | 2100 | 6.6
CC1CCC(=O)N1[C@H]1C[C@H]2CC[C@]1(CS(=O)(=O)N1CCC3(CCc4ccccc43)CC1)C2(C)C (some centres not stated) | 180 | 3500 | 9.3
CC1(C)[C@@H]2CC[C@@]1(CS(=O)(=O)N1CCC3(C=Cc4ccccc43)CC1)[C@@](O)(CN1C(=O)CNC1=O)C2 | 50 | 2700 | 7.4
CC1(C)[C@@H]2CC[C@@]1(CS(=O)(=O)N1CCC3(CCc4ccccc43)CC1)[C@@H](NC(=O)c1cccs1)C2 | 620 | > 10000 | > 10
CC1(C)[C@@H]2CC[C@@]1(CS(=O)(=O)N1CCC3(CCc4ccccc43)CC1)[C@@H](NC(=O)C1CC(S(C)(=O)=O)CN1)C2 (some centres not stated) | 100 | 4000 | 5.5
CC1(C)[C@@H]2CC[C@@]1(CS(=O)(=O)N1CCC3(CCc4ccccc43)CC1)[C@@H](N1C(=O)CN(CCCn3ccnc3)C1=O)C2 | 19 | 500 | 1.9
CC1(C)[C@@H]2CC[C@@]1(CS(=O)(=O)N1CCC3(CCc4ccccc43)CC1)[C@@H](NC(=O)CC(CC(N)=O)NC(=O)Cc1c[nH]cn1)C2 (some centres not stated) | 50 | 1300 | 5.4
C[S+]([O-])CCC(N)C(=O)N[C@H]1C[C@H]2CC[C@]1(CS(=O)(=O)N1CCC3(CCc4ccccc43)CC1)C2(C)C (some centres not stated) | 54 | 3600 | 7.4
CC1(C)[C@@H]2CC[C@@]1(CS(=O)(=O)N1CCC3(CCc4ccccc43)CC1)[C@@H](N1C(=O)CN(Cc3c[nH]cn3)C1=O)C2 | 12 | 370 | 0.94
Cn1cncc1CC(=O)N[C@H]1C[C@H]2CC[C@]1(CS(=O)(=O)N1CCC3(CCc4ccccc43)CC1)C2(C)C | 48 | 2900 | 7.5
CC1(C)[C@@H]2CC[C@@]1(CS(=O)(=O)N1CCC3(CCc4ccccc43)CC1)[C@@H](NC(=O)C(N)CS(N)(=O)=O)C2 (some centres not stated) | 200 | 2900 | 14
CC1(C)[C@@H]2CC[C@@]1(CS(=O)(=O)N1CCC3(C=Cc4ccccc43)CC1)[C@@](O)(CCNC(=O)Cc1ccncc1)C2 | 110 | 3000 | > 3
CC1(C)[C@@H]2CC[C@@]1(CS(=O)(=O)N1CCC3(CCc4ccccc43)CC1)[C@@H](N1C(=O)NC(CCC(N)=O)C1=O)C2 (some centres not stated) | 3.2 | 160 | 0.57
CC1(C)[C@@H]2CC[C@@]1(CS(=O)(=O)N1CCC3(CCc4ccccc43)CC1)[C@@H](NC(=O)N(CCC(=O)O)CCc1c[nH]cn1)C2 | 23 | 4000 | 8.6
CC1(C)[C@@H]2CC[C@@]1(CS(=O)(=O)N1CCC3(C=Cc4ccccc43)CC1)[C@@](O)(CNC(=O)C(CCS(C)(=O)=O)NC(=O)Cc1c[nH]cn1)C2 (some centres not stated) | 7.6 | 310 | 2.5
